Data from ChEMBL document CHEMBL1135725, “N-Aryl N'-hydroxyguanidines, a new class of NO-donors after selective oxidation by nitric oxide synthases: structure-activity relationship” (J Med Chem, 2002).

How the values were obtained:
Assay type in all cases: functional
Conditions in all cases: Mus musculus
[1] = substrate: COc1ccc(NC(=N)NO)cc1; assay: (§1) Kinetic constant for NO formation during oxidation by NADPH and molecular Oxygen with NOS II
In short: (§2)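 Recombinant NOS II (E. coli-expressed, purified) assayed at 37 °C in 50 mM HEPES pH 7.4 with 1 mM NADPH, 100 μM BH4, 5 mM DTT, SOD and catalase (100 U/mL each), and 12-15 μM oxyhemoglobin. Substrate was varied from 5 μM to 2.5 mM. Enzyme level was set to keep oxyhemoglobin conversion below 30%. Kinetic constants come from the initial methemoglobin formation rate at 401 nm; three to four experiments.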

[2] = substrate: Cc1ccc(NC(=N)NO)cc1; assay: as §1; in short: as §2
[3] = substrate: N/C(=N/c1ccc(F)cc1)NO; assay: as §1; in short: as §2
[4] = substrate: N/C(=N/c1ccc(O)cc1)NO; assay: as §1; in short: as §2
[5] = substrate: N/C(=N/c1ccsc1)NO; assay: as §1; in short: as §2
[6] = substrate: N=C(NO)Nc1ccccc1; assay: as §1; in short: as §2

B1: Nitric oxide synthase, inducible (Mus musculus), P29477 (protein)
chain: MACPWKFLFKVKSYQSDLKEEKDINNNVKKTPCAVLSPTIQDDPKSHQNGSPQLLTGTAQNVPESLDKLHVTSTRPQYVRIKNWGSGEILHDTLHHKATSDFTCKSKSCLGSIMNPKSLTRGPRDKPTPLEELLPHAIEFINQYYGSFKEAKIEEHLARLEAVTKEIETTGTYQLTLDELIFATKMAWRNAPRCIGRIQWSNLQVFDARNCSTAQEMFQHICRHILYATNNGNIRSAITVFPQRSDGKHDFRLWNSQLIRYAGYQMPDGTIRGDAATLEFTQLCIDLGWKPRYGRFDVLPLVLQADGQDPEVFEIPPDLVLEVTMEHPKYEWFQELGLKWYALPAVANMLLEVGGLEFPACPFNGWYMGTEIGVRDFCDTQRYNILEEVGRRMGLETHTLASLWKDRAVTEINVAVLHSFQKQNVTIMDHHTASESFMKHMQNEYRARGGCPADWIWLVPPVSGSITPVFHQEMLNYVLSPFYYYQIEPWKTHIWQNEKLRPRRREIRFRVLVKVVFFASMLMRKVMASRVRATVLFATETGKSEALARDLATLFSYAFNTKVVCMDQYKASTLEEEQLLLVVTSTFGNGDCPSNGQTLKKSLFMLRELNHTFRYAVFGLGSSMYPQFCAFAHDIDQKLSHLGASQLAPTGEGDELSGQEDAFRSWAVQTFRAACETFDVRSKHHIQIPKRFTSNATWEPQQYRLIQSPEPLDLNRALSSIHAKNVFTMRLKSQQNLQSEKSSRTTLLVQLTFEGSRGPSYLPGEHLGIFPGNQTALVQGILERVVDCPTPHQTVCLEVLDESGSYWVKDKRLPPCSLSQALTYFLDITTPPTQLQLHKLARFATDETDRQRLEALCQPSEYNDWKFSNNPTFLEVLEEFPSLHVPAAFLLSQLPILKPRYYSISSSQDHTPSEVHLTVAVVTYRTRDGQGPLHHGVCSTWIRNLKPQDPVPCFVRSVSGFQLPEDPSQPCILIGPGTGIAPFRSFWQQRLHDSQHKGLKGGRMSLVFGCRHPEEDHLYQEEMQEMVRKRVLFQVHTGYSRLPGKPKVYVQDILQKQLANEVLSVLHGEQGHLYICGDVRMARDVATTLKKLVATKLNLSEEQVEDYFFQLKSQKRYHEDIFGAVFSYGAKKGSALEEPKATRL
- Km [1]: 2600 µM
- Km [2]: 1100 µM
- Km [3]: 300 µM
- Km [4]: 425 µM
- Km [5]: 25 µM
- Km [6]: 270 µM
